Laboratory results from ChEMBL document CHEMBL1124676, “Hypoxia-selective antitumor agents. 2. Electronic effects of 4-substituents on the mechanisms of cytotoxicity and metabolic stability of nitracrine derivatives” (J Med Chem, 1989).
pIC50: −log10 of the molar value.

Columns and labels:
[1] = Hypersensitivity factor (HF) of IC50 (AA8) / IC50 (EM-9) of compound for repair deffective mutants; type: functional
In short: (§1)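 Miniassay: AA8, UV-4, UV-5 or EM-9 cells were seeded at 2 × 10^4 cells/mL in 24-well dishes. After 24 h, five 2-fold serial concentrations were added in duplicate and held 4 h at 37 °C. Cells were washed, grown 30 h more, trypsinized and counted electronically. IC50 is 50% of mean control cell density. HF = IC50(AA8)/IC50(mutant), mean ± SE of 2–4 experiments.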

[2] = Hypersensitivity factor (HF) of IC50 (AA8) / IC50 (UV-4) of compound for repair deffective mutants; type: functional; in short: as §1
[3] = Hypersensitivity factor (HF) of IC50 (AA8) / IC50 (UV-5) of compound for repair deffective mutants; type: functional; in short: as §1
[4] = Half life of extracellular bioactivity assessed by bioassay of culture supernatant against aerobic UV-4 cells; type: ADME, cell-based, Cricetulus griseus, UV4; conditions: chinese hamster, aerobic UV-4 cell cultures (culture supernatant)
In short: (§2)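 Plateau-phase AA8 cells, 10^6 cells/mL, stirred suspension under 5% CO2 in air or N2. Supernatants sampled over time (spun 1300g × 1 min) and dilutions assayed against log-phase UV-4 (seeded 3 × 10^3 cells/mL, 24 h earlier), 4-day continuous exposure, methylene blue staining. Activity remaining = IC50 at time zero / apparent IC50; half-life and zero-time intercept from log-linear regression.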

[5] = Half life of extracellular bioactivity assessed by bioassay of culture supernatant against hypoxic UV-4 cells; type: ADME, cell-based, Cricetulus griseus, UV4; conditions: chinese hamster, hypoxic UV-4 cell cultures (culture supernatant); in short: as §2
[6] = Extrapolated fraction of biological activity remaining at time zero of hypoxic AA8 suspension cultures; type: ADME; conditions: hamster; in short: as §2
[7] = (§3) Extrapolated fraction of biological activity remaining at time zero of stirred aerobic AA8 suspension cultures; type: ADME; conditions: hamster; in short: as §2
[8] = Total compound concentration in AA8 suspension cultures at zero time; type: ADME; conditions: hamster
CHO-AA8 [9] = test: Inhibitory activity to reduce cell density by 50% of AA8 cells under aerobic conditions; type: functional, cell-based; conditions: Cricetulus griseus
In short: (§4)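 Microassay: 200 AA8 or 300 UV-4 viable cells/well plus 5000 irradiated (35 Gy) AA8 feeder cells. Serial 2-fold drug dilutions added after 24 h. Plates held 18 h at 37 °C in chambers flushed with 5% CO2 in air or in N2 (with 1% H2, Pd catalyst). Then washed, grown 72-78 h, stained with methylene blue, A620−A405. IC50 vs 50% of control; three independent experiments.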

UV4 [10] = test: Inhibitory ativity to reduce cell density by 50% of repair deffective mutant UV-4 cells in 96-well cultures under aerobic conditions; type: functional, cell-based; conditions: Cricetulus griseus; in short: as §4
UV4 [11] = test: Inhibitory concentration required to reduce cell density in UV-4 cells to 50% of controls (cells were exposed to compound for 4 days continuously); type: functional, cell-based; conditions: Cricetulus griseus, UV4, 96 h
In short: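 UV-4 cells seeded at 3 × 10^3 cells/mL about 24 h before drug, exposed continuously for 4 days, then methylene blue staining. IC50 = concentration reducing absorbance to 50% of controls; six determinations.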

[12] = Ratio for […], expressed as hypersensitivity factor under aerobic conditions; type: functional; in short: as §4
[13] = Ratio of growth inhibition of compound to reduce cell density by 50% of repair deffective mutant UV-4 cells in 96-well cultures under aerobic and hypoxic conditions (air/N2); type: functional; in short: as §4
[14] = Ratio of growth inhibition of compound to reduce cell density by 50% of AA8 cells under aerobic and hypoxic conditions (air/N2); type: functional, CHO-AA8; in short: as §4
[15] = Half life of extracellular bioactivity assessed by bioassay of culture supernatant against aerobic UV-4 cells; No statistically significant trend with time; type: ADME, cell-based, Cricetulus griseus; conditions: chinese hamster, uv4; in short: as §2
CHO-AA8 [16] = test: as §3; type: functional, Cricetulus griseus; in short: as §2
[17] = Ratio for hypoxic AA8/ hypoxic UV-4, expressed as hypersensitivity factor under hypoxic conditions; type: functional; in short: as §4

SMILES | Ratio [1] | Ratio [2] | Ratio [3] | half-life [4] [h] | half-life [5] [h] | A0 [6] | A0 [7] | CO [8] [mM] | pIC50 (CHO-AA8 [9]) | pIC50 (UV4 [10]) | pIC50 (UV4 [11]) | Ratio [12] | Ratio [13] | Ratio [14] | T1/2 [15] | A0 (CHO-AA8 [16]) | Ratio [17]
CCOS(C)(=O)=O [METHANESULFONIC ACID ETHYL ESTER] | 6.3 | 1.3 | 1.2 |  |  |  |  |  |  |  |  |  |  |  |  |  | 
CN(C)CCCNc1c2ccccc2nc2c(Cl)ccc([N+](=O)[O-])c12 |  |  |  | 4.3 | 0.68 | 0.56 | 0.79 | 0.04 | 7.48 | 8.48 | 9.21 | 13 | 4.9 | 3.7 |  |  | 
O=[N+]([O-])c1cc[n+]([O-])c2ccccc12 [4-NITROQUINOLINE-1-OXIDE] | 0.8 | 17 | 16 |  |  |  |  |  |  |  |  |  |  |  |  |  | 
COc1ccc([N+](=O)[O-])c2c(NCCCN(C)C)c3ccccc3nc12 |  |  |  | 14 | 5.2 | 0.78 | 0.76 | 3 | 6.21 | 7.20 | 7.84 | 7.8 | 4.2 | 5.3 |  |  | 
CN(C)CCCNc1c2ccccc2nc2c(F)ccc([N+](=O)[O-])c12 |  |  |  | 0.91 | 0.77 | 0.84 | 0.64 | 0.1 | 6.60 | 7.92 | 8.70 | 21 | 1.4 | 1.3 |  |  | 
CO[C@@]12[C@H](COC(N)=O)C3=C(C(=O)C(C)=C(N)C3=O)N1C[C@@H]1N[C@@H]12 | 0.78 | 86 | 2.35 |  |  |  |  |  |  |  |  |  |  |  |  |  | 
COC(=O)c1ccc([N+](=O)[O-])c2c(NCCCN(C)C)c3ccccc3nc12 |  |  |  |  | 3.9 | 0.45 |  | 0.01 | 5.54 | 5.71 | 6.23 | 1.5 | 1.2 | 1.2 | Not Active | 0.47 | 1.5
CN(C)CCCNc1c2ccccc2nc2c(N(CCO)CCO)ccc([N+](=O)[O-])c12 |  |  |  |  |  |  |  |  | 4.21 | 4.71 |  |  |  |  |  |  | 
O=C(O)CCCc1ccc(N(CCCl)CCCl)cc1 | 0.69 | 43 | 1.4 |  |  |  |  |  |  |  |  |  |  |  |  |  | 
Cc1ccc([N+](=O)[O-])c2c(NCCCN(C)C)c3ccccc3nc12 |  |  |  |  | 0.99 | 1.12 | 0.65 | 0.2 | 7.12 | 8.10 | 8.78 | 9 | 4.6 | 5 | Not Active |  | 
CC(=O)OCCN(CCOC(C)=O)c1ccc([N+](=O)[O-])c2c(NCCCN(C)C)c3ccccc3nc12 |  |  |  | 18 | 8.4 | 1.03 | 1.11 |  | 4.37 | 4.94 | 5.46 | 4.8 | 4.8 | 4.5 |  |  | 
CN(C)CCCNc1c2ccccc2nc2c(N(C)C)ccc([N+](=O)[O-])c12 |  |  |  | 4.8 | 2.3 | 0.68 | 0.78 |  | 4.72 | 5.21 | 6.39 | 2.1 | 2.3 | 3.3 |  |  | 
COc1cc(NS(C)(=O)=O)ccc1Nc1c2ccccc2nc2ccccc12 | 0.68 | 0.9 | 0.9 |  |  |  |  |  |  |  |  |  |  |  |  |  | 
CN(C)CCCNc1c2ccccc2nc2ccccc12 | 0.78 | 1.03 | 0.87 |  |  |  |  |  |  |  |  |  |  |  |  |  | 
CN(C)CCCNc1c2ccccc2nc2cccc([N+](=O)[O-])c12 [NITRACRINE] | 1.8 | 12.8 | 8 | 7.3 | 0.84 | 0.98 | 0.86 | 0.04 | 7.58 | 8.70 | 9.18 | 14.9 | 3.8 |  |  |  | 
